Source: ChEMBL document CHEMBL1833902, “Design, synthesis, and biological studies of efficient multivalent melanotropin ligands: tools toward melanoma diagnosis and treatment” (J Med Chem, 2011)
pIC50: −log10 of the molar value. The source made the active and inactive calls. No cut-off for these calls is given here.

What was measured:
Melanocortin receptor 4 [1] = molecular target: T1, Melanocortin receptor 4 (Homo sapiens, UniProt P32245); assay: Agonist activity at human MC4R expressed in HEK293 cells assessed as increase in cAMP production at 10^-7 to 10^-12 M after 15 mins by chemiluminescent assay; type: functional, cell-based
T1 sequence (P32245 whole entry): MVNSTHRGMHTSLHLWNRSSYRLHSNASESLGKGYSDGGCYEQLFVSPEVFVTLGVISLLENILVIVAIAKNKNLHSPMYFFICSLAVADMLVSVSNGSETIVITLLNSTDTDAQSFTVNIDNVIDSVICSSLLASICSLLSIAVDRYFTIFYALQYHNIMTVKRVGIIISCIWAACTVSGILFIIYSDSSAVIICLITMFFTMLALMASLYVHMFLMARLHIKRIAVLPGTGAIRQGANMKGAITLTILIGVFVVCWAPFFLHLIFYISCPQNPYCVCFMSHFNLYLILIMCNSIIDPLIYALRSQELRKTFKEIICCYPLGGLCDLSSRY
How it was run: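 HEK293/hMC4R cells in DMEM with 10% SCS, seeded 3 days ahead. Cells pre-incubated 10 min at 37°C with 1mM IBMX, then 8 ligand concentrations given for 15 min at 37°C. Lysed 25 min at 37°C. cAMP measured by competitive chemiluminescent immunoassay (AP conjugate, anti-cAMP antibody) against a same-run standard curve, basal subtracted. Triplicate wells, 3 experiments.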

Melanocortin receptor 4 [2] = molecular target: T1, Melanocortin receptor 4; assay: Agonist activity at of human MC4R expressed in HEK293 cells assessed as cAMP level at 10^-7 to 10^-12 M after 15 mins by chemiluminescent assay relative to 5% forskolin response; type: functional, cell-based
How it was run: (§1)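 Same cAMP immunoassay in HEK293/hMC4R cells (1mM IBMX, 15 min ligand at 37°C, basal subtracted). For each ligand, the concentration giving cAMP at 5%, 10% or 25% of the 10 μM forskolin maximum was found. Receptor occupancy there was computed as [RL] = Bmax × [L]/([L] + Kd), with Kd from the Eu-NDP-α-MSH competition binding assays.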

Melanocortin receptor 4 [3] = molecular target: T1, Melanocortin receptor 4; assay: Agonist activity at of human MC4R expressed in HEK293 cells assessed as cAMP level at 10^-7 to 10^-12 M after 15 mins by chemiluminescent assay relative to 10% forskolin response; type: functional, cell-based; how it was run: as §1
Melanocortin receptor 4 [4] = molecular target: T1, Melanocortin receptor 4; assay: Displacement of Eu-NDP-alpha-MSH from human MC4R expressed in HEK293 cells after 2 hrs by time resolved fluorescence assay; type: cell-based

Row | Compound | Activity (Melanocortin receptor 4 [1]) | Activity (Melanocortin receptor 4 [2]) [pmol] | Activity (Melanocortin receptor 4 [3]) [pmol] | pIC50 (Melanocortin receptor 4 [4])
1 | C#CCCCC(=O)N[C@@H](Cc1cnc[nH]1)C(=O)N[C@H](Cc1ccccc1)C(=O)N[C@@H](CCCNC(=N)N)C(=O)N[C@@H](Cc1c[nH]c2ccccc12)C(=O)Nc1cn(CC(=O)NCCCC(CCCNC(=O)Cn2cc(NC(=O)[C@H](Cc3c[nH]c4ccccc34)NC(=O)[C@H](CCCNC(=N)N)NC(=O)[C@@H](Cc3ccccc3)NC(=O)[C@H](Cc3cnc[nH]3)NC(=O)CCC#C)nn2)(NC(=O)CNC(=O)Cn2cc(NC(=O)[C@H](Cc3c[nH]c4ccccc34)NC(=O)[C@H](CCCNC(=N)N)NC(=O)[C@@H](Cc3ccccc3)NC(=O)[C@H](Cc3cnc[nH]3)NC(=O)CCC#C)nn2)C(=O)NCCC(N)=O)nn1 (some centres not stated) | Active | 14000 | 75000 | –
2 | C#CCCCC(=O)N[C@@H](Cc1cnc[nH]1)C(=O)N[C@H](Cc1ccccc1)C(=O)N[C@@H](CCCNC(=N)N)C(=O)N[C@@H](Cc1c[nH]c2ccccc12)C(=O)Nc1cn(CC(=O)NCCCC(CCCNC(=O)Cn2cc(NC(=O)[C@H](Cc3c[nH]c4ccccc34)NC(=O)[C@H](CCCNC(=N)N)NC(=O)[C@@H](Cc3ccccc3)NC(=O)[C@H](Cc3cnc[nH]3)NC(=O)CCC#C)nn2)(NC(=O)CNC(C)=O)C(=O)NCCC(N)=O)nn1 (some centres not stated) | Active | 12000 | 45000 | 6.51
